# Screening results (PubChem)
# Apaf1 activ: human Apaf-1 activation. O14727. Apaf-1 apoptosome caspase-3 activation, DEVD-Rh110 fluorescence; stronger effect = lower value. activity change, negative = activation, % at 20 µM. 0.31% of 330,000 active;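 active = activity change at or below -40% at 20 µM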
# Target sequence (O14727 whole entry, looked up): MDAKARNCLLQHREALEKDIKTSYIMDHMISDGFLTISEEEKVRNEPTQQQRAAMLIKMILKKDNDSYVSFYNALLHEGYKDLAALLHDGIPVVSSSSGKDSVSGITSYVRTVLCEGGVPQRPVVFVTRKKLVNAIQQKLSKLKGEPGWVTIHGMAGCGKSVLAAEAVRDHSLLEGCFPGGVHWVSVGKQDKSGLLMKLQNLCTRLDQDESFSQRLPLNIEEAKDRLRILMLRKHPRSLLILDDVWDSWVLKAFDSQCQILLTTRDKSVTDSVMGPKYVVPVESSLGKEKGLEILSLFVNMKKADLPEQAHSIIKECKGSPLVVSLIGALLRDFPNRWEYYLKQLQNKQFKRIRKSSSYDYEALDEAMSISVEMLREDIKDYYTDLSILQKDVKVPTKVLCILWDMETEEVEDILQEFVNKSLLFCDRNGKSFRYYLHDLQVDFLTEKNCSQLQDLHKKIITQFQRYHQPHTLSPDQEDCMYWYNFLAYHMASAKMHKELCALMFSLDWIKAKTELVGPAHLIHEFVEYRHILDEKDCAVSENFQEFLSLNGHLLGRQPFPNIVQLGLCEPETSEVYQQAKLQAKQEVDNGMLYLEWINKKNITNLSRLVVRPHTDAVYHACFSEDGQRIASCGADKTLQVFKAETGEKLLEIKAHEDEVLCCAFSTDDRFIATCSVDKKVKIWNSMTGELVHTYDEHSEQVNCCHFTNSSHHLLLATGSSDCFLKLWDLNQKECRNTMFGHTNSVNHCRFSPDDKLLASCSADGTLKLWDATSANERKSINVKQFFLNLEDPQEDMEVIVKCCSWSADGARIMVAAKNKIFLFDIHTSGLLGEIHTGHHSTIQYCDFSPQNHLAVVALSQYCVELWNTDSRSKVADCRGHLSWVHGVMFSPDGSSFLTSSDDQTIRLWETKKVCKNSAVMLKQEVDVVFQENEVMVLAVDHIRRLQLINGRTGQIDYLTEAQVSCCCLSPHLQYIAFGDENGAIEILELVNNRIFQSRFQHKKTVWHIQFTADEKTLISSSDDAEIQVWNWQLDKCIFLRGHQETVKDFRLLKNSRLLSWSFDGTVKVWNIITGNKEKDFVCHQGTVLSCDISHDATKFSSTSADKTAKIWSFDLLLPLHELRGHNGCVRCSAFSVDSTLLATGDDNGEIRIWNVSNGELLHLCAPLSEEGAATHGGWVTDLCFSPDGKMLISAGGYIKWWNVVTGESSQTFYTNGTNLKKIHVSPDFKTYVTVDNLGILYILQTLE
#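 system = biochemical Apaf-1 apoptosome reconstitution | buffer or medium = 20 mM HEPES pH 7.5 with CHAPS, BSA | also added = dATP and cytochrome c as apoptosome triggers, (Z-DEVD)2-Rh110 substrate | incubation = 30 min compound preincubation and 50 min reaction, both room temperature | measured by = fluorescence, 540 nm emission, 480 nm excitation | read-out basis = Caspase-3 cleavage activity downstream of Apaf-1 activation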
# Rh110 interf act: interferes with Rh110 fluorescence, flagging false Apaf-1 activators. shares compounds with Apaf1 activ. Rh110 fluorescence interference, quenched caspase reaction, Ex480/Em540. fluorescence interference (activity change), % at 20 µM, hits read low. 980 tested, under 10 active;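 active = mean activity change at or below -40% when tested at 20 µM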
# Apaf-1 act conf2: confirmation of human Apaf-1 activators; shares compounds with Apaf1 activ; reconstituted apoptosome caspase-3 activity, DEVD-Rh110 fluorescence; stronger effect = lower value; activity change, negative = activation, % at 20 µM; 5% of 980 active;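 active = mean activity change at or below -40%, meaning activation of 40% or more, at 20 µM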
# Numbers stand for hits; 0 = inactive; - = no result given. Only a sample is shown.
SMILES,Apaf1 activ,Rh110 interf act,Apaf-1 act conf2
COc1ccc2cc1Oc1ccc(cc1)C[C@H]1c3c(cc4c(c3Oc3cc5c(cc3OC)CCN(C)[C@@H]5C2)OCO4)CCN1C,0,-,-
CC1CN(CCC(=O)Nc2ccc3c(c2)CCC3)CC(C)O1 (stereo not drawn),-85,0,0
CCOc1cc2[nH]c(=O)n(CCCCC(=O)NCc3ccco3)c(=O)c2cc1OCC,-190,0,0
O=C1N/C(=C\c2ccc(O)cc2)C(=O)c2ccccc21,0,-,-
CSc1ccccc1NC(=O)c1cc(-c2ccc3c(c2)OCO3)on1,-197,0,0
Cc1ccc(NC2=C(NC(=O)c3ccccc3)C(=O)c3ccccc3C2=O)cc1Cl,0,-,-
O=C(COC(=O)c1ccc([N+](=O)[O-])s1)NNC(=O)c1ccccc1,0,-,-
CCO[C@@H]1OC(C(=O)N2CCN(Cc3ccc4c(c3)OCO4)CC2)=C[C@H](c2ccc(C(F)(F)F)cc2)[C@H]1CCCO,0,-,-
CCN(Cc1ccccc1)S(=O)(=O)c1ccc(C(=O)N(CCCN(C)C)c2nc3cc(OC)ccc3s2)cc1,0,-,-
COc1cccc2c1C(=O)c1ccc3ccccc3c1C2=O,0,-,-
CCOC(=O)N1CCC(N2Cc3cccc(C(=O)Nc4ccccc4OC)c3C2=O)CC1,-44.2,0,0
O=C(NCCc1ccccc1)C1CCCN1C(=O)Nc1ccc(F)cc1 (stereo not drawn),-43.2,0,0
O=C(C[n+]1cccc(C(=O)N/N=C/c2ccc(Br)cc2)c1)c1ccccc1,0,-,-
Cc1ccc(-c2cc(C(=O)O)c3cc(Br)ccc3n2)s1,0,-,-
CC(C)C[C@H](NC(=O)c1nc[nH]c1C(=O)N[C@@H](CCCCN)C(=O)OC(C)(C)C)C(=O)OC(C)(C)C,0,-,-
Cn1c(C(=O)N2CCN(c3nc4ccccc4s3)CC2)cc2sccc21,0,-,-
COc1ccc2oc(C)c(C(=O)Cn3ccnc3)c2c1,-246.0,0,0
O=C1C(NS(=O)(=O)c2cccs2)=C(N2CCN(c3cccc(Cl)c3)CC2)C(=O)c2ccccc21,0,-,-
O=C(O)c1cc(O)c2c(c1)[C@H]([C@H]1c3cc(C(=O)O)cc(O)c3C(=O)c3c(O[C@@H]4O[C@H](CO)[C@@H](O)[C@H](O)[C@H]4O)cccc31)c1cccc(OC3O[C@H](CO)[C@@H](O)[C@H](O)[C@H]3O)c1C2=O (stereo partly drawn),0,-,-
O=C(c1ccc(OCCN2CCCCC2)cc1)c1c(-c2ccc(O)cc2)sc2cc(O)ccc12,0,-,-
COc1cc(OC)c2c(-c3ccccc3)cc(=O)oc2c1C(CCN1CCOCC1)c1ccc2c(c1)OCO2 (stereo not drawn),0,-,-
O=C1C=C(N2CCOCC2)c2ccccc2C1=O,0,-,-
COc1ccc(C(CCN2CCOCC2)c2c(OC)cc(OC)c3c(-c4ccccc4)cc(=O)oc23)cc1 (stereo not drawn),0,-,-
O=C(O)c1ccc(NC2=C(N3CCOCC3)C(=O)c3ccccc3C2=O)cc1,0,-,-
O=C(NCc1ccccn1)c1cccc(NS(=O)(=O)c2cccc(F)c2)c1,-43,0,0
SMILES,Apaf1 activ,Rh110 interf act,Apaf-1 act conf2
CCOC(=O)NNc1ccc2nonc2c1[N+](=O)[O-],0,-,-
Cc1ccc(C)n1-c1nnc(N2CCC(C(=O)NCCCN3CC(C)CC(C)C3)CC2)s1 (stereo not drawn),-402.0,0,0
CCOc1cc(/C=C2/C(=O)N(c3ccccc3)N=C2C)ccc1OC(=O)c1ccco1,0,-,-
Cc1cccc(/C=N/NC(=O)C(C)Nc2cccc3ccccc23)n1 (stereo not drawn),0,-,-
Clc1nc(Nc2ccc(N3CCOCC3)cc2)c2ccccc2n1,-393.5,0,0
COc1cccc2c1C(=O)c1c(O)c3c(c(O)c1C2=O)C[C@@](O)(C(=O)CO)C[C@@H]3O[C@H]1C[C@H](N)[C@@H](O)[C@H](C)O1,0,-,-
S=c1[nH]c2cc(Cl)c3cccnc3c2o1,0,-,-
O=c1[nH]c(=O)n(C2CCCCCC2)c(O)c1C=NCc1ccc(F)cc1,0,-,-
CCOc1cc2c(C#N)c(N3CCCCC3)nc(N)c2c(N)n1,0,-,-
Cc1cc(NC(=O)CCC(=O)N(CC(=O)NCC2CCCO2)Cc2ccc(F)cc2)no1 (stereo not drawn),-45,0,0
O=C1CN(C(=O)c2cnccn2)c2ccccc2N1,-46.9,0,0
CCOC(=O)C1CCN(C(=O)Nc2ccc3nc(-c4ccco4)c(-c4ccco4)nc3c2)CC1,0,-,-
CC(C)(C)c1cc(C(=O)N2CCN(c3ncccn3)CC2)ccn1,-49.8,0,0
COc1ccc(Cl)cc1C(=O)NNC(=O)COC(=O)c1ccc(Br)o1,-41,0,0
COc1ccc(N)c2c1OCCC2=O,0,-,-
CN(C)Cc1c(C(=O)N/N=C/c2cccc(OCc3c(F)cccc3Cl)c2)nnn1-c1nonc1N,-95.7,0,0
Cc1ccc(S(=O)(=O)NCCN2CCOCC2)c(C)c1C,-47.7,0,0
CCN(CC)C(=O)C(=O)c1c(-c2ccccc2)[nH]c2ccccc12,-509.5,0,0
CCOc1ccc(-c2cc(C(=O)NCCCn3ccnc3)c3cc(Br)ccc3n2)cc1,0,-,-
CNC(=S)N/N=C(\C)c1ccc(C)c(C)c1,-246,0,0
CC(=O)N1CCc2c(sc(NC(=O)C3CC3)c2-c2nc3ccccc3s2)C1,0,-,-
C#CCOCCOCCOCCNc1nc(N2CCN(C(=O)[C@H](CCCCN)n3cc(CN)nn3)CC2)nc(N2CCN(C(=O)[C@H](CCCCN)n3cc([C@@H](N)[C@H](C)CC)nn3)CC2)n1,0,-,-
CC(=O)[C@]1(O)Cc2c(O)c3c(c(O)c2[C@@H](O[C@H]2C[C@H](N)[C@H](O)[C@H](C)O2)C1)C(=O)c1ccccc1C3=O,0,-,-
O=C1O/C(=C\C(=O)N2CCOCC2)c2ccccc21,-141.0,0,0
CCN(CC)CCCNC1=C(Cl)C(=O)c2ccccc2C1=O,0,-,-
SMILES,Apaf1 activ,Rh110 interf act,Apaf-1 act conf2
CC(C)(C)c1ccc(C(=O)NNC(=S)NCc2ccco2)cc1,-40.6,0,0
CCOC(=O)COc1ccc(S(=O)(=O)NCC2CCCO2)cc1 (stereo not drawn),-185,0,0
O/C=c1\ccc2cccc3nc(C(F)(F)F)nc1c23,0,-,-
Cc1cc(C)c(S(=O)(=O)/N=C2/C=C(SCC(=O)O)C(=O)c3ccccc32)cc1C,0,-,-
O=C1C(O)=C(O)C(=O)c2ccccc21,0,-,-
C#CCOCCOCCOCCNc1nc(N2CCN(C(=O)CCCCCCCCCCNC(=O)[C@H]([C@@H](C)CC)n3cc(CCCCN=C(N)N)nn3)CC2)nc(N2CCN(C(=O)CCCCCCCCCCNC(=O)[C@H](CCCN=C(N)N)n3cc(C[C@@H](C)CC)nn3)CC2)n1,0,-,-
CC1(C)Cc2c(sc3nc(N/N=C/c4ccccc4)[nH]c(=O)c23)CO1,-235.6,0,0
Cc1cc2cc(CNC(=O)c3ccc(S(=O)(=O)N(C)C)cc3)ccc2n1C,0,-,-
CC1=NN(c2ccccc2)C(=O)/C1=C\c1ccc(Br)s1,0,-,-
COc1ccc(NC(=O)Nc2ccc(O)c3ccccc23)cc1,0,-,-
Nc1nc2c(s1)CCc1c-2cnn1-c1ccccc1,0,-,-
CN(C)C=Nc1c(Br)cc(Br)c2nonc12,0,-,-
NCCN1CCN(S(=O)(=O)c2ccc([N+](=O)[O-])cc2)C=C1c1ccc(Cl)cc1,0,-,-
C#CCOCCOCCOCCNc1nc(N2CCN(C(=O)C([C@@H](C)O)n3cc([C@@H](N)CCCCN)nn3)CC2)nc(N2CCN(C(=O)[C@H](CO)n3cc([C@@H](N)C(C)C)nn3)CC2)n1 (stereo partly drawn),0,-,-
Cc1ccccc1C(=O)N1CCC(n2nccc2NC(=O)CCOc2ccccc2)CC1,-187,0,0
O=C1C(Cl)=C(NCc2cccnc2)C(=O)c2ccccc21,0,-,-
